Published values gathered from unrelated publications.
Protocols differ between the studies behind these lines.
SIRT6: NAD-dependent protein deacylase sirtuin-6 (SIRT6, Homo sapiens, UniProt Q8N6T7)
Adra1a: Alpha-1A adrenergic receptor (Adra1a, Rattus norvegicus, UniProt P43140)
HTR6: 5-hydroxytryptamine receptor 6 (HTR6, Homo sapiens, UniProt P50406)
Plasmepsin II: Plasmepsin II (Plasmodium falciparum, UniProt P46925)

O=C(NO)c1ccc(C(=O)NOCc2ccc(C(F)(F)F)cc2)cc1 — inhibition (SIRT6; enzyme activity, inhibitor, fluorescence; 100 µM): 93.3%
Ic1cccc2cnccc12 — inhibition (Adra1a; ligand displacement, radioligand; 10 µM): 9%
Nc1ccc(-c2ccncc2)cc1NC(=O)N1CCCC1 — inhibition (HTR6; ligand displacement, radioligand; 10 µM): 16%
O=c1c2ccccc2c(Cc2ccc(Cl)cc2)nn1C1CCCNCC1 (stereo not shown) — inhibition (Sodium channel protein type 5 subunit alpha (SCN5A, Homo sapiens, UniProt Q14524); ion current, inhibitor, patch clamp; CHO; 10 µM): 62%
CCN(CC)c1ccc(C2Nc3ccc(C(=O)c4ccccc4)cc3NC3=C2C(=O)CC(C)(C)C3)cc1 (stereo not shown) — inhibition (HTR6; ligand displacement, radioligand; 10 µM): 30%
CC/C(=N\NC(=O)NCc1cccc(O)c1)c1ccc(O)c(C)c1O — inhibition ([Pyruvate dehydrogenase (acetyl-transferring)] kinase isozyme 4, mitochondrial (PDK4, Homo sapiens, UniProt Q16654); enzyme activity, inhibitor; 0.1 µM): -2.1%
Cc1ccc(Sc2ccc(CONC(=O)c3ccc(C(N)=O)cc3)cc2C(F)(F)F)cc1 — inhibition (SIRT6; enzyme activity, inhibitor, fluorescence; 100 µM): 98.6%
CN(Cc1ccc(NC(=O)C2=Cc3cc(-c4ccc(OCCCCCO)cc4)ccc3CCC2)cc1)C1CCOCC1 — inhibition (C-C chemokine receptor type 2 (CCR2, Homo sapiens, UniProt P41597); ligand displacement, radioligand; 1 µM, cell membranes): 53%
CC(C)(C)c1ccc(CONC(=O)c2ccc(C(N)=O)cc2)cc1 — inhibition (SIRT6; enzyme activity, inhibitor, fluorescence; 100 µM): 95.1%
C/C(=C\C(=O)OCCCCCCCCC(=O)O)C[C@@H]1OC[C@H](C[C@@H]2O[C@H]2[C@@H](C)[C@H](C)O)[C@@H](O)[C@H]1O — inhibition (C-C chemokine receptor type 5 (CCR5, Homo sapiens, UniProt P51681); calcium signal, antagonist; U87/CD4/CCR5; 0.8 µM): 52%
COC(=O)c1ccc(C(=O)NOCc2ccccc2)cc1 — inhibition (SIRT6; enzyme activity, inhibitor, fluorescence; 100 µM): 52.2%
O=[N+]([O-])c1ccc(N2CCN(CCC(O)c3csc4ccc(F)cc34)CC2)c(C(F)(F)F)c1 (stereo not shown) — inhibition (Plasmepsin II; enzyme activity, inhibitor; 5 µM): 13%
CNC(=O)c1cc2c(Oc3ccc(NC(=O)C4(C(=O)Nc5ccc(F)cc5)CC4)cc3)ccnc2cc1OC — inhibition (Angiopoietin-1 receptor (TEK, Homo sapiens, UniProt Q02763, R849W); enzyme activity, inhibitor, radiometric; 1 µM): 99%
COc1cc2c3c(c1OCc1ccc(Br)cc1)-c1cc4c(cc1CC3N(C)CC2c1ccccc1)OCO4 (stereo not shown) — inhibition (5-hydroxytryptamine receptor 7 (HTR7, Homo sapiens, UniProt P34969); ligand displacement, radioligand; 10 µM): -22.6%
O=[N+]([O-])c1ccc(N2CCN(CCC(O)c3ccc(F)cc3)CC2)c(C(F)(F)F)c1 (stereo not shown) — inhibition (Plasmepsin II; enzyme activity, inhibitor; 5 µM): 0%
NC(=O)c1ccc(C(=O)NOCc2ccc(-n3cccn3)cc2)cc1 — inhibition (SIRT6; enzyme activity, inhibitor, fluorescence; 100 µM): 91.8%
O=C(c1ccc(F)cc1)N(Cc1ccccc1)C1CCCCC1 — inhibition (Voltage-dependent N-type calcium channel subunit alpha-1B (Cacna1b, Rattus norvegicus, UniProt Q02294); cell-free assay; 10 µM): 5%
O=C(Nc1ccc(S(=O)(=O)N2CCC(Cl)CC2)cc1)c1ccc([N+](=O)[O-])o1 — inhibition (Adra1a; ligand displacement, radioligand; 10 µM): 19%
CNC(=O)c1ccc(C(=O)NOCc2ccc(C(F)(F)F)cc2)cc1 — inhibition (SIRT6; enzyme activity, inhibitor, fluorescence; 100 µM): 35.3%
